Source: PubChem BioAssay (several laboratories)
Rin1-Abl PPI inh = inhibitors of Rin1-Abl protein binding, primary screen, biochemical, TR-FRET; 360,000 compounds, 0.4% hits; Tyrosine-protein kinase ABL1 (Homo sapiens) + Ras and Rab interactor 1 (Homo sapiens), …; inhibition, % at 7.35 µM; in the data active = inhibition above about 5%, passing the limit was not always enough
GSTO1 counter = inhibitors of recombinant GSTO1, primary screen, counter-screen for RBBP9 inhibitor project, biochemical, fluorescence polarization; activity-based probe fluorescence polarization; inhibition, % at 5.96 µM; 300,000 compounds, 1.1% hits; AID 1974, 2009;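 active = inhibition above the campaign mean inhibition plus 3 SD, cut at about 35% in these data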;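 note: 0% = GSTO1-1 with DMSO and 100% = wells lacking GSTO1-1 enzyme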
Target sequence (P78417 whole entry, looked up): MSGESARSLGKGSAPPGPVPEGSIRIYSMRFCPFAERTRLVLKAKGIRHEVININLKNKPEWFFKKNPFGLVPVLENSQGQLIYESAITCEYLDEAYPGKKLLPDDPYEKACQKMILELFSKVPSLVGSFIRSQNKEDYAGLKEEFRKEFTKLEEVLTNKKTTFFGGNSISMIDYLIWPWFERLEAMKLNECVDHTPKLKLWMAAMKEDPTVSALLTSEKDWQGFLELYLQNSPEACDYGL
UBC13 inh = UBC13 polyubiquitin chain formation inhibitors, primary screen, biochemical, TR-FRET, uHTS. Ubiquitin-conjugating enzyme E2 N (Homo sapiens), P61088. AID 485273, 2010. 330,000 compounds, 0.47% hits. inhibition, % at 20 µM; in the data active = inhibition above about 45%, passing the limit was not always enough
Target sequence (P61088 whole entry, looked up): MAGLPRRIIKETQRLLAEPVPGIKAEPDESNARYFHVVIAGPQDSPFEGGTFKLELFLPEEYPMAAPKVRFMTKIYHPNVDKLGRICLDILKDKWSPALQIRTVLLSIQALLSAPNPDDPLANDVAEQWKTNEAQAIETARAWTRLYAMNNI
UBC9 SUMO inh = inhibitors of in vitro SUMOylation cascade, primary screen, biochemical, HTRF, uHTS. SUMO-conjugating enzyme UBC9 (Homo sapiens), P63279. HTRF SUMOylation assay, SAE1/SAE2 + UBC9. inhibition, % at 35 µM. 290,000 compounds, 0.36% hits. AID 2006, 2009; in the data active = inhibition above about 50%, passing the limit was not always enough
Target sequence (P63279 whole entry, looked up): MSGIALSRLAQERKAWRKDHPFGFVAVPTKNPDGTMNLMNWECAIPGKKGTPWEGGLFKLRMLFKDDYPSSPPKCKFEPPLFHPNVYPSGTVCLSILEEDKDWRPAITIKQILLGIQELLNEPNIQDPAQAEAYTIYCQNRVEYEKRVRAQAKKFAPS
Apaf-1 inh = inhibitors of human Apaf-1 apoptosome, primary screen, biochemical, DEVD-Rh110 fluorescence, uHTS; 330,000 compounds, 0.71% hits; Apoptotic protease-activating factor 1 (Homo sapiens), O14727; inhibition, % at 20 µM; AID 489030, 2010; reconstituted apoptosome caspase-3 activity; active = inhibition of at least 40% at 20 µM;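 note: plate controls were DMSO wells for no effect and DEVD-CHO caspase inhibitor wells for full effect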
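Material: biochemical Apaf-1 apoptosome reconstitution. Medium: Hepes buffer, pH 7.5. Also added: cytochrome c activation, bis-DEVD rhodamine 110 substrate. Timing: 30 min compound preincubation, 50 min activation, room temperature. Measured by: rhodamine 110 fluorescence at Ex 480/Em 540 nm.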
PAD4 inh = human PAD4 inhibitors, primary screen, biochemical, fluorescence polarization, 1536-well format. AID 485272, 2010. inhibition, % at 6.36 µM. 330,000 compounds, 0.41% hits. Protein-arginine deiminase type-4 (Homo sapiens), Q9UM07. recombinant PAD4, RCA probe fluorescence polarization;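 active = percent inhibition above a cutoff equal to the mean of all tested compounds plus 3 SD, cut at about 15% in these data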;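 note: 0% = PAD4 with RCA probe and DMSO and 100% = probe without PAD4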
GSTO1 inh conf = GSTO1 inhibitor hit confirmation, counter-screen for RBBP9 inhibitor project, biochemical, fluorescence polarization, triplicate | shares compounds with GSTO1 counter | recombinant GSTO1, probe fluorescence polarization | inhibition, % at 5.96 µM | 2,400 compounds, 54% hits;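 active = inhibition above the primary screen's cutoff, its mean inhibition plus 3 SD, cut at about 35% in these data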;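 note: loss of polarization as inhibitors block binding of rhodamine sulfonate ester activity probe; 0% = GSTO1 with DMSO and 100% = wells lacking GSTO1 enzyme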
PAD4 FP conf = human PAD4 inhibitors, confirmation, biochemical, fluorescence polarization | shares compounds with PAD4 inh | inhibition, % at 6.36 µM | AID 488796, 2010 | 1,200 compounds, 28% hits | recombinant PAD4, RCA probe fluorescence polarization;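 active = mean inhibition across replicates above the hit cutoff set by the earlier primary screen, cut at about 15% in these data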;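 note: inhibitors block active-site labeling by the probe so polarization falls; 0% = PAD4 with probe and DMSO and 100% = probe without PAD4 enzyme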
Apaf-1 inh conf2 = Apaf-1 inhibitors, single-dose retest, confirmation, biochemical, fluorescence, DEVD-Rh110, 20 µM; inhibition, % at 20 µM; 1,800 compounds, 25% hits; shares compounds with Apaf-1 inh; reconstituted apoptosome, caspase-3 DEVD-Rh110 fluorescence;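 active = mean inhibition of at least 40% at 20 µM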;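 note: plate controls were DMSO wells for no effect and DEVD-CHO caspase inhibitor control wells for full effect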
Rh110 quench = Rh110 fluorescence interference by putative Apaf-1 inhibitors, confirmation, artefact control for Apaf-1 inhibitor project, biochemical, 20 µM; shares compounds with Apaf-1 inh; quenched caspase reaction; activation (fluorescence interference), % at 20 µM; 1,800 tested, under 10 active;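 active = signal rise of 40% or more at 20 µM, treated as a fluorescence artifact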
Fluor interf inh = fluorescence interference of Apaf-1 inhibitor hits, dose response, artefact control for Apaf-1 inhibitor project; shares compounds with Apaf-1 inh; fluorescence interference counterscreen, Apaf-1 assay format; IC50, µM; 460 tested, under 10 active; AID 588538, 2011; call rule not given here
* = called active by the depositor; . = no result shown. Shown are actives, neighbours in structure and some others; about 2.2% of the full set was active somewhere.

SMILES	Rin1-Abl PPI inh	GSTO1 counter	UBC13 inh	UBC9 SUMO inh	Apaf-1 inh	PAD4 inh	GSTO1 inh conf	PAD4 FP conf	Apaf-1 inh conf2	Rh110 quench	others
CCN(CC)CCNC(=O)c1c(O)c2ccccc2n(Cc2ccccc2)c1=O	-3	9	43	-12	17	-2	.	.	.	.
CC(C)Cc1nnc(NC(=O)CCC(=O)N2CCC3(CC2)OCCO3)s1	-1	0	-10	5	-10	0	.	.	.	.
COc1ccc(/C=C/C=C2C(=O)NC(=S)NC2=O)cc1	6	.	.	.	.	.	.	.	.	.
CCCCOCCCn1c(N)c(C(=O)OCCOC)c2nc3ccccc3nc21	-3	38*	-17	18	66*	-11	35*	.	2	12
COC(=O)C(O)(c1c[nH]c2ccccc12)C(F)(F)F (configuration not stated)	-1	-6	-2	6	14	-3	.	.	.	.
COc1cc2c(cc1OC)-c1c3c(cc4c1[C@@H](C2)N(C)CC4)OCO3	-1	79*	-258	27	98*	57*	70*	-9	.	.
COc1ccc(C(=O)N2CCC3(CC2)OCCO3)cc1	2	7	-6	24	-20	1	.	.	.	.
CC(NS(C)(=O)=O)c1nnc2n1-c1ccc(Br)cc1C(c1ccccc1Cl)=NC2 (configuration not stated)	-2	-2	4	.	-9	-1	.	.	.	.
CCCCCSc1cc(OC)c(CCNC)cc1OC	-1	5	20	23	8	-5	.	.	.	.
COC(=O)c1nc(-c2ccc3c(n2)C(=O)C(N)=C(OC)C3=O)c(N)c(-c2ccc(OC)c(OC)c2O)c1C	-1	79*	-239	49	89*	-9	88*	.	100*	3	Fluor interf inh=>100
CC(=O)N[C@@H]1CC[C@@]2(O)[C@H]3Cc4ccc(O)c5c4[C@@]2(CCN3CC2CC2)[C@@H]1O5	-3	.	0	.	-8	-1	.	.	.	.
CC(OC(=O)c1cn(C)c2ccccc12)C(=O)N(C)c1ccccc1 (configuration not stated)	-3	.	2	.	5	.	.	.	.	.
CCOc1ccccc1-n1c(O)c(C=Nc2ccc(N(CC)CC)cc2)c(=O)[nH]c1=O	2	54*	-30	28	25	38*	5	3	.	.
CCCCCn1c(N)c(C(=O)NCc2cccs2)c2nc3ccccc3nc21	.	60*	1	100	70*	65*	5	-12	41*	8	Fluor interf inh=>100
COc1cc2c(cc1OC)-c1c(OC)c(OC)cc3c1C(C2)N(C)CC3 (configuration not stated)	-6	70*	-129	18	95*	47*	78*	26*	.	.
COc1c2c(cc3c1OCO3)CCN(C)C2	-2	7	-6	.	-8	0	.	.	.	.
CC1(CCO)C(=O)NC(=S)NC1=O	2	.	.	.	.	.	.	.	.	.
CN1CCCC1c1ccc(=O)[nH]c1 (configuration not stated)	2	.	.	.	.	.	.	.	.	.
COC(=O)C(O)(c1c(C)[nH]n(-c2ccccc2)c1=O)C(F)(F)F (configuration not stated)	-2	50*	-37	22	79*	4	52*	.	52*	-7	Fluor interf inh=>100
O=c1c2ccccc2nc(-c2cccs2)n1-c1ccccc1	0	1	6	0	14	0	.	.	.	.
COc1cccc2c1N=C1CCCC3CN(C(C)=O)CCC123 (configuration not stated)	-1	.	.	.	.	.	.	.	.	.
CCCCn1c(N)c(C(=O)NCc2cccs2)c2nc3ccccc3nc21	8	61*	4	98	85*	2	82*	.	24	9
CCCCn1c(NC(=O)c2ccco2)c(C(=O)OCC)c2nc3ccccc3nc21	4	87*	-23	103	83*	55*	87*	14	80*	1	Fluor interf inh=>100
CCCCn1c(N)c(C(=O)OCC2CCCO2)c2nc3ccccc3nc21 (configuration not stated)	-4	81*	14	92	27	69*	6	-10	.	.
CC(C)OC(=O)c1c(N)n(CC2CCCO2)c2nc3ccccc3nc12 (configuration not stated)	-3	45*	0	42	81*	-16	5	.	11	5
SMILES	Rin1-Abl PPI inh	GSTO1 counter	UBC13 inh	UBC9 SUMO inh	Apaf-1 inh	PAD4 inh	GSTO1 inh conf	PAD4 FP conf	Apaf-1 inh conf2	Rh110 quench	others
Nc1c(C(=O)NCCCc2ccccc2)c2nc3ccccc3nc2n1Cc1cccs1	5	58*	-3	100	84*	-13	-1	.	35	10
Nc1c(C(=O)NCc2ccco2)c2nc3ccccc3nc2n1Cc1ccc(F)cc1	2	71*	-10	100*	89*	-5	2	.	25	12
COc1cc2c(cc1O)C[C@H]1NCCc3cc4c(c-2c31)OCO4	1	55*	-43	3	71*	2	21	.	36	1
Nc1cc2nc3ccccc3nc2cc1N	-2	56*	-118	81*	62*	-4	41*	.	51*	-9	Fluor interf inh=>100
CC(C)CCn1c(N)c(C(=O)OCC2CCCO2)c2nc3ccccc3nc21 (configuration not stated)	-1	88*	12	20	41*	72*	6	-21	18	0
O=C(c1ccc2nc(-c3ccco3)c(-c3ccco3)nc2c1)N1CCC2(CC1)OCCO2	2	90*	-38	37	56*	38*	16	-5	32	2
